Shown are actives, neighbours in structure and some others; about 2.5% of the full set was active somewhere.
SENP7 inh – SENP7 protease inhibition; Q9BQF6; recombinant SENP7, Z-RLRGG-aminoluciferin luminescence, 40 min; inhibition, % at 5 µM; hit rate 1.5% among 330,000; AID 434973;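 active = inhibition above about 50% at the single test dose, limit read from the data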;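 also: plate controls were DMSO with enzyme for no effect and no enzyme buffer wells for full effect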
SENP6 inh – inhibitors of human SENP6 protease; Recombinant SENP6 catalytic domain, aminoluciferin luminescence; hit rate 1.8% among 330,000; AID 2599; Q9GZR1; inhibition, % at 10 µM;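 active = inhibition above about 50% at the single tested dose, limit read from the data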;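 also: plate controls were DMSO wells with enzyme for no effect and DMSO wells lacking enzyme for full effect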
SENP8 block-1 – blocks human SENP8 cleavage of Nedd8 substrate | Q96LD8 | recombinant SENP8, Nedd8 substrate fluorescence | inhibition, % at 20 µM | hit rate 0.64% among 360,000 | AID 602440; in the data active = inhibition mostly above about 40%, no sharp cut-off; inactive = mostly below about 27%
Target sequence (Q96LD8 whole entry, looked up): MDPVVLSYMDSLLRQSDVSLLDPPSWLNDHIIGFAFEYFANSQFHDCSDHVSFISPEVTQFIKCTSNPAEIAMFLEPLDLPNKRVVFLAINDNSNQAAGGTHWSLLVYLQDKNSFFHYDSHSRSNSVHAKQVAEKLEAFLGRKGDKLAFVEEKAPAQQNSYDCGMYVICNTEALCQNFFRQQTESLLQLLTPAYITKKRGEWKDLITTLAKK
SENP1 FRET inh – inhibitors of human SENP1 SUMO protease catalytic domain; AID 624204; Q9P0U3; hit rate 0.21% among 360,000; inhibition, % at 10 µM; recombinant SENP1 catalytic domain, CyPet-SUMO1-YPet FRET cleavage;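 active = inhibition at least 30% at 10 µM, raw YFP signal under a set limit, fluorescence ratio 0.5 to 1.5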;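 also: 0% = enzyme with DMSO and 100% = no enzyme wells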
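Material – human SENP1 catalytic domain · Input – SENP1 enzyme, 20 pM final · Compound dosing – single concentration of 10 µM compound, 0.5% DMSO final · Timing – enzyme reaction for 50 min at room temperature, dark · Measured by – FRET fluorescence in CFP and YFP emission channels · Control set – no-enzyme wells low, DMSO-plus-enzyme wells high control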
SENP8 block-2 – SENP8 protease inhibition; Q96LD8; inhibition, % at 10 µM; purified SENP8, Z-RLRGG-aminoluciferin cleavage, luminescence; hit rate 1.2% among 330,000; in the data active = inhibition above about 50%
SENP8 conf – human SENP8 inhibition, confirmed. shares compounds with SENP7 inh. AID 488912. inhibition, % at 12.5 µM. Recombinant SENP8, Z-RLRGG-aminoluciferin luminescence, 60 min. hit rate 40% among 6,200;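 active = mean inhibition across replicates above about 50%, limit read from the data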
SENP6 confirm – human SENP6 inhibition, confirmed; shares compounds with SENP7 inh; recombinant SENP6, Z-RLRGG-aminoluciferin luminescence; inhibition, % at 12.5 µM; hit rate 58% among 6,200; AID 488915
SENP7 conf – confirmation of human SENP7 protease inhibitors; recombinant SENP7, Z-RLRGG-aminoluciferin luminescence, 40 min; AID 488917; shares compounds with SENP7 inh; hit rate 69% among 6,200; inhibition, % at 12.5 µM
Casp3 SENP sel – caspase-3 inhibition (SENP selectivity assay) | hit rate 60% among 6,200 | shares compounds with SENP7 inh | purified caspase-3, Z-DEVD-aminoluciferin luminescence, 60 min | inhibition, % at 12.5 µM;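 active = mean inhibition above about 50%, limit read from the data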;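 also: plate controls were enzyme with DMSO for no effect and wells without caspase-3 for full effect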
Target sequence (P42574 28-227 limits assumed): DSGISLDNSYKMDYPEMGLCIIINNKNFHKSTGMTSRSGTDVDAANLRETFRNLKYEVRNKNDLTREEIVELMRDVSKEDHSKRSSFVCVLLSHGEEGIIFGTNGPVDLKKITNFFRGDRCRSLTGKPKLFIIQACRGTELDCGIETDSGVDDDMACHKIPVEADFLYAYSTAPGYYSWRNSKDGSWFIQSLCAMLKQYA
SENP luc ctr – counter-screen for SENP inhibitors: luminescence interference. AID 488919. inhibition, % at 12.5 µM. hit rate 39% among 6,200. shares compounds with SENP7 inh. Pre-incubated SENP8/Z-RLRGG-aminoluciferin, luciferase luminescence interference;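 active = mean inhibition above about 50% when retested at one dose, limit read from the data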;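 also: plate controls were DMSO wells with completed reaction for no effect and substrate without enzyme for full effect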
An asterisk follows results filed as active.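 The calls were made as follows, unless noted: active = mean inhibition above about 50% in the one-dose retest (limit read from the data); inactive = the rest.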

Cn1c(C(=O)Nc2ccc3c(c2)OCCO3)cc2sccc21 was read as SENP7 inh 79*, SENP6 inh 74*, SENP8 block-1 -13, SENP1 FRET inh -10, SENP8 block-2 70*, SENP8 conf 86*, SENP6 confirm 85*, SENP7 conf 97*, Casp3 SENP sel 70* and SENP luc ctr 74*.
CSc1ccc(/C=N/NC(=O)c2cccc(O)c2)cc1 was read as SENP7 inh 90*, SENP6 inh 91*, SENP8 block-1 -257, SENP1 FRET inh 2, SENP8 block-2 75*, SENP8 conf 7, SENP6 confirm 81*, SENP7 conf 96*, Casp3 SENP sel 86* and SENP luc ctr 83*.
For N/C(=N\OC(=O)c1ccc2ccccc2c1)c1ccncc1 the results were SENP7 inh 67*, SENP6 inh 47, SENP8 block-1 -12, SENP1 FRET inh 0, SENP8 block-2 56*, SENP8 conf 70*, SENP6 confirm 71*, SENP7 conf 90*, Casp3 SENP sel 77* and SENP luc ctr 73*.
`O=C(Nc1ccc(Br)cc1)c1cc2ccccn2n1` gave SENP7 inh 64*, SENP6 inh -8, SENP8 block-1 37, SENP1 FRET inh 2, SENP8 block-2 71*, SENP8 conf 35, SENP6 confirm 36, SENP7 conf 88*, Casp3 SENP sel 65* and SENP luc ctr 44.
`Cc1nnsc1C(=O)N/N=C/c1ccccc1` gave SENP7 inh 17, SENP6 inh 26, SENP8 block-1 10, SENP1 FRET inh 2 and SENP8 block-2 -11.
For CCOc1ccc(N(CC(=O)NCc2ccccc2C)S(C)(=O)=O)cc1 the results were SENP7 inh 5, SENP6 inh -19, SENP8 block-1 14, SENP1 FRET inh 2 and SENP8 block-2 -16.
For O=c1oc2ccccc2cc1-c1nc2c(s1)CCCC2 the results were SENP7 inh 99*, SENP6 inh 48, SENP8 block-1 -315, SENP1 FRET inh -27, SENP8 block-2 94*, SENP8 conf -4, SENP6 confirm 44, SENP7 conf 100*, Casp3 SENP sel 84* and SENP luc ctr 12.
Screening Cc1ccc(CNC(=O)C(Cc2ccccc2)NS(=O)(=O)c2ccc(Br)s2)cc1 (stereo not given) returned SENP7 inh -8, SENP6 inh -33, SENP8 block-1 3, SENP1 FRET inh -10 and SENP8 block-2 -8.
For O=C(c1cnn(-c2cccc(F)c2)c1)c1ccccc1O the results were SENP7 inh 68*, SENP6 inh 71*, SENP8 block-1 12, SENP1 FRET inh 1, SENP8 block-2 58*, SENP8 conf 16, SENP6 confirm 72*, SENP7 conf 84*, Casp3 SENP sel 56* and SENP luc ctr 12.
For CC(C)S(=O)(=O)c1csc(C(=O)Nc2ccc(F)cc2)c1N the results were SENP7 inh 98*, SENP6 inh 98*, SENP8 block-1 -121, SENP1 FRET inh 0, SENP8 block-2 92*, SENP8 conf 96*, SENP6 confirm 97*, SENP7 conf 102*, Casp3 SENP sel 97* and SENP luc ctr 87*.
Screening O=C(C[C@H]1CC[C@@H](NC(=O)C2CC2)[C@@H](CO)O1)NCc1ccccc1Cl returned SENP8 block-1 4 and SENP1 FRET inh 1.
